Measurements collected from several papers.
Compare with care: the assays were run in different laboratories.

| SMILES | system | conditions | Cmax |
| --- | --- | --- | --- |
| Cc1cc(C)nc(Nc2ncc(C(=O)NCCc3c(C)[nH]c4ccccc34)cn2)c1 | C57BL/6 mouse, plasma | intraperitoneal, 4.4 mg/kg | 191 ng/mL |
| CCCCCCCC(=O)N[C@@H](CCCCN)C(=O)N[C@@H](CCCCN)C(=O)N[C@@H](C)C(=O)N[C@@H](CC(C)C)C(=O)N[C@@H](CCCCN)C(=O)N[C@@H](CC(C)C)C(=O)N[C@@H](C)C(=O)N[C@@H](CCCCN)C(=O)N[C@@H](CCCCN)C(=O)N1CCC[C@H]1C(=O)N[C@@H](CC(C)C)C(=O)N[C@@H](CCCCN)C(=O)N[C@@H](CC(C)C)C(=O)N[C@@H](CC(C)C)C(=O)N[C@@H](CCCCN)C(N)=O | female CD-1 mouse, blood | intravenous, 10 mg/kg, single dose | 6950 ng/mL |
| Cc1c(P(=S)(c2ccccc2)c2ccccc2)n2ccccc2[n+]1C/C=C/c1ccccc1.[Br-] | mouse, plasma | intraperitoneal, 10 mg/kg | 1500 nM |
| C[C@]12CC[C@H](n3ccnc3)CC1=CC[C@@H]1[C@@H]2CC[C@]2(C)C(n3cnc4ccccc43)=CC[C@@H]12.Cl | male CD-1 mouse, plasma | oral, 10 mg/kg | 1270 ng/mL |
| CN1CCCCC1Cn1cc(C(=O)c2cc([N+](=O)[O-])ccc2I)c2ccccc21 (racemic) | mouse, plasma | oral, 25 mg/kg | 800 ng/mL |
| NCC(=O)Nc1ccc(-n2nc(C(F)(F)F)cc2-c2ccc3c(ccc4ccccc43)c2)cc1 | mouse, plasma | oral, 80 mg/kg, single dose | 2080 ng/mL |
| COc1ncccc1-c1cnn2ccc(N3CCN(C(=O)OC(C)C)CC3)nc12 | mouse, plasma | oral, 10 mg/kg | 5200 nM |
| CN[C@H](CC(C)C)C(=O)N[C@H]1C(=O)N[C@@H](CC(N)=O)C(=O)N[C@H]2C(=O)NC3C(=O)N[C@H](C(=O)N[C@H](C(=O)NCCC[N+](C)(C)C)c4cc(O)cc(O)c4-c4cc3ccc4O)[C@H](O)c3ccc(c(Cl)c3)Oc3cc2cc(c3OC2OC(CO)C(O)[C@H](O)[C@@H]2O[C@H]2CC(C)(NCc3ccc(-c4ccc(Cl)cc4)cc3)[C@H](O)[C@H](C)O2)Oc2ccc(cc2Cl)[C@H]1O (stereo partly drawn) | mouse, plasma | intravenous, 10 mg/kg | 14100 ng/mL |
| CCC[C@@](N)(CO)CCc1ccc(OCCCCCC(C)C)cc1 | mouse, plasma | intraperitoneal, 10 mg/kg | 1460 nM |
